The results in this text go back to ChEMBL document CHEMBL5252540, “3-Aroyl-1,4-diarylpyrroles Inhibit Chronic Myeloid Leukemia Cell Growth through an Interaction with Tubulin” (ACS Med Chem Lett, 2017).

Data set [1] has as its system LAMA-84. In words: Effect on total cofilin protein level in human LAMA-84 cells at 100 nM incubated for 24 hrs by Western blot analysis. Format: functional, cell-based. (In general: Immunoblotting shows a protein as a band on a membrane.)
The subject of data set [2] is LAMA-84. Put plainly: Effect on total beta-catenin protein level in human LAMA-84 cells at 100 nM incubated for 24 hrs by Western blot analysis. Format: functional, cell-based.
Data set [3] concerns the target Bcr/Abl fusion protein (Homo sapiens) (UniProt P00519+P11274). In words: Inhibition of BCR-ABL phospho-activation in human LAMA-84 cells at 100 nM incubated for 24 hrs by Western blot analysis. The class given is cell-based. In outline:
(§1)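 LAMA84 cells cultured 24 h at 100 nM, alongside IM 100 nM and DMSO controls; lysates analysed by Western immunoblotting for BCR/ABL auto-activation and total E-cadherin.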

Data set [4] relates to KU812 cell line. Put plainly: Induction of apoptosis in human KU812 cells assessed as increase in PARP cleavage measured after 24 hrs by Western blot analysis. The class given is functional, cell-based. The gist of the method:
(§2)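 KU812 cells treated for 6 h and 24 h; immunoblotting for p21Cip/WAF1 and PARP cleavage.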

Data set [5] relates to KU812 cell line. Put plainly: Induction of cell cycle arrest in human KU812 cells assessed as accumulation of cells at sub-G1 phase incubated for 2 to 8 hrs by RNase/PI staining based flow cytometry analysis relative to control. The class given is functional. Conditions: time 2-8 hrs. The gist of the method: (§3)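 KU812 cells treated with 100 nM versus DMSO vehicle for 2-8 h or 24 h; cell cycle distribution (G2/M, sub-G1) by flow cytometry.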
A general note: Flow cytometry measures light scatter and fluorescence of single cells or particles in a stream.

Data set [6] relates to LAMA-84. In words: Antiproliferative activity against human LAMA-84 cells expressing BCR/ABL assessed as cell growth inhibition at 12 nM incubated for 48 hrs by MTT assay relative to control. Format: functional. The gist of the method:
(§4)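 KU812 or LAMA84 CML blast-crisis cells (BCR/ABL-expressing) exposed to increasing doses for 48 h; proliferation read by MTT assay; triplicate experiments.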
A general note: Tetrazolium dyes change colour on reduction, which living cells bring about.

For the next data set, the target named is Tubulin (Homo sapiens) (UniProt P68371+Q9H4B7+P0DPH7+P68366+Q13509+Q71U36+P04350+Q3ZCM7+P07437+P68363+Q9BQE3+Q6PEY2+Q13885+Q9BVA1+Q9BUF5). Put plainly: Inhibition of [3H]colchicine binding to tubulin (unknown origin) at 5 uM incubated for 10 mins relative to control. Format: protein-complex assay.
Another data set relates to KYSE-150 cell line. In words: Cytotoxicity against human KYSE-150 cells assessed as cell growth inhibition incubated for 48 to 96 hrs by celltiter-flor reagent based fluorescence assay. Format: functional.
The subject of the next data set is HCT-116. In words: Cytotoxicity against human HCT-116 cells assessed as cell growth inhibition incubated for 48 hrs by MTT assay. The class given is functional, cell-based. Conditions: HCT-116, 48 h.
For another data set, the system named is HepG2. Put plainly: Cytotoxicity against human HepG2 cells assessed as cell growth inhibition incubated for 48 hrs by MTT assay. The class given is functional, cell-based. The settings on record: HepG2, 48 h.
The subject of data set [7] is KU812 cell line. Put plainly: Antiproliferative activity against human KU812 cells expressing BCR/ABL assessed as cell growth inhibition at 12 nM incubated for 48 hrs by MTT assay relative to control. Format: functional. The gist of the method:
as §4

A short description of data set [8]: Cytotoxicity against human PBMC cells assessed as reduction in cell viability up to 1 uM incubated for 48 hrs by MTT assay. Format: toxicity, cell-based. In outline:
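Peripheral blood mononuclear cells isolated from healthy donors, exposed to compound up to 1 μM for 48 h; viability read by MTT assay; triplicate experiments.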

For data set [9], the system named is KBM5. In words: Cytotoxicity against imatinib mesylate sensitive human KBM5 cells expressing wild type BCR/ABL assessed as cell growth inhibition. The class given is functional, cell-based. In outline: (§5)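 Hematopoietic KBM5 cells ectopically expressing IM-sensitive wild-type or IM-resistant T315I BCR/ABL, dosed over a concentration range; growth measured by MTT assay; average IC50 from triplicate experiments.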

Data set [10] concerns KBM5. Put plainly: Cytotoxicity against imatinib mesylate resistant human KBM5 cells expressing BCR/ABL T315I mutant assessed as cell growth inhibition. The class given is functional, cell-based. In outline: as §5
For data set [11], the system named is KBM5. In words: Induction of apoptosis in imatinib mesylate resistant human KBM5 cells expressing BCR/ABL-T315I mutant assessed as annexin V positive cells incubated for 48 hrs by annexin V-FITC/propidium iodide staining based flow cytometry analysis (reference value: 2.2+/-1.8%). Format: functional.
The test system of data set [12] is KBM5. In words: Induction of apoptosis in imatinib mesylate sensitive human KBM5 cells expressing wild type BCR/ABL assessed as annexin V positive cells incubated for 48 hrs by annexin V-FITC/propidium iodide staining based flow cytometry analysis (reference value: 2.2+/-1.8%). The class given is functional.
Data set [13] deals with KU812 cell line. In words: Induction of cell cycle arrest in human KU812 cells assessed as accumulation of cells at G2/M phase incubated for 2 to 8 hrs by RNase/PI staining based flow cytometry analysis (reference value: 35.7+/-[…]). The settings on record: time 2-8 hrs. The class given is functional.
Data set [14] concerns KU812 cell line. In words: Induction of cell cycle arrest in human KU812 cells assessed as accumulation of cells at G2/M phase incubated for 24 hrs by RNase/PI staining based flow cytometry analysis relative to control. Format: functional. In outline: as §3
The subject of data set [15] is KU812 cell line. Put plainly: Induction of apoptosis in human KU812 cells assessed as accumulation of cells at sub-G1 phase incubated for 24 hrs by RNase/PI staining based flow cytometry analysis (reference value: 0.4+/-0.8%). The class given is functional.
Data set [16] deals with KU812 cell line. Put plainly: Induction of apoptosis in human KU812 cells assessed as upregulation of p21 Cip/WAF1 protein expression incubated for 6 hrs by Western blot analysis. The class given is functional, cell-based. The gist of the method: as §2
The test system of data set [17] is KU812 cell line. In words: Induction of apoptosis in human KU812 cells assessed as upregulation of p21 Cip/WAF1 protein expression measured after 24 hrs by Western blot analysis. The class given is functional, cell-based. The gist of the method:
as §2

Data set [18] concerns LAMA-84. Put plainly: Downregulation of E-cadherin protein level in human LAMA-84 cells at 100 nM incubated for 24 hrs by Western blot analysis. The class given is functional, cell-based. In outline:
as §1

Data set [19] concerns KU812 cell line. In words: Antiproliferative activity against human KU812 cells expressing BCR/ABL assessed as cell growth inhibition. The class given is functional, cell-based. In outline: as §4
The subject of data set [20] is LAMA-84. In words: Antiproliferative activity against human LAMA-84 cells expressing BCR/ABL assessed as cell growth inhibition. Format: functional, cell-based. The gist of the method:
as §4

In data set [21] the test system is KU812 cell line. Put plainly: Induction of morphological changes in human KU812 cells assessed as elongated shape at 100 nM incubated for 16 hrs by immunostaining based phase contrast microscopic analysis. The class given is functional, cell-based. The gist of the method:
(§6)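 KU812 cells treated with 100 nM versus DMSO vehicle; shape examined by phase contrast microscopy with tubulin immunostaining, scoring elongation, multiple centrosomes and failed cytokinesis.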

Data set [22] has as its system KU812 cell line. In words: Induction of morphological changes in human KU812 cells expressing BCR/ABL assessed as multiple centrosome cells with failed cytokinesis at 100 nM incubated for 16 hrs by immunostaining based phase contrast microscopic analysis. The class given is functional, cell-based. In outline:
as §6

For data set [23], the system named is LAMA-84. Put plainly: Downregulation of unphosphorylated beta-catenin protein expression in human LAMA-84 cells at 100 nM incubated for 24 hrs by Western blot analysis. The class given is functional, cell-based.
Data set [24] relates to LAMA-84. Put plainly: Downregulation of phospho cofilin protein expression in human LAMA-84 cells at 100 nM incubated for 24 hrs by Western blot analysis. Format: functional, cell-based.
In data set [25] the test system is KU812 cell line. Put plainly: Induction of apoptosis in human KU812 cells assessed as appearance of blue-to-cyan fluorescence in nucleus by Hoechst-3258 staining based analysis. The class given is functional, cell-based. In outline:
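KU812 cells treated with compound versus DMSO control; nuclear morphology by Hoechst-3258 staining, blue-to-cyan fluorescence scored as apoptotic.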

Data set [26] relates to LAMA-84. Put plainly: Potentiation of imatinib mesylate induced antiproliferative activity against human LAMA-84 cells assessed as imatinib mesylate IC50 incubated for 48 hrs by MTT assay. The class given is functional, cell-based. Conditions: LAMA-84, 48 h.
Data set [27] concerns KBM5. In words: Potentiation of imatinib mesylate induced apoptosis in human KBM5 cells expressing wild type BCR/ABL assessed as increase in pro-apoptogenic effect at 100 nM incubated for 24 hrs by annexin V-FITC/propidium iodide staining based flow cytometry analysis. Format: functional, cell-based. The gist of the method:
(§7)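 Annexin V-FITC staining to detect early cell death after 24 h; IM given with or without 100 nM test agent; read by flow cytometry; triplicate experiments.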

In data set [28] the test system is KBM5. Put plainly: Potentiation of imatinib mesylate induced apoptosis in human KBM5 cells expressing BCR/ABL T315I mutant assessed as increase in pro-apoptogenic effect at 100 nM incubated for 24 hrs by annexin V-FITC/propidium iodide staining based flow cytometry analysis. Format: functional, cell-based. In outline: as §7
In data set [29] the test system is KU812 cell line. Put plainly: Induction of apoptosis in human KU812 cells assessed as upregulation of caspase-3 activation by flow cytometry. The settings on record: time 0-24 hrs, TDE = time-dependent effect.
The test system of a further data set is MCF7. In words: Cytotoxicity against human MCF7 cells assessed as cell growth inhibition incubated for 3 days by trypan blue exclusion assay. Format: functional, cell-based. Conditions: MCF7, 72 h. In outline:
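MCF-7 human breast carcinoma cells; growth inhibition; triplicate experiments.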

The target of another data set is Tubulin. In words: Inhibition of tubulin (unknown origin) polymerization preincubated for 15 mins followed by GTP addition by turbidity based spectrophotometer analysis. The class given is protein-complex assay, Homo sapiens.

The source made the active and inactive calls. The calls are words filed in the database; no cut-off is given here. A value given as a limit tells only on which side of the number the result lay.

By inhibition is commonly meant the relative decrease from the control value, in per cent. Broadly, the IC50 is the concentration that gives 50% inhibition.

Chain of Bcr/Abl fusion protein (Homo sapiens) (P00519 whole entry, looked up, the tested form may be a part): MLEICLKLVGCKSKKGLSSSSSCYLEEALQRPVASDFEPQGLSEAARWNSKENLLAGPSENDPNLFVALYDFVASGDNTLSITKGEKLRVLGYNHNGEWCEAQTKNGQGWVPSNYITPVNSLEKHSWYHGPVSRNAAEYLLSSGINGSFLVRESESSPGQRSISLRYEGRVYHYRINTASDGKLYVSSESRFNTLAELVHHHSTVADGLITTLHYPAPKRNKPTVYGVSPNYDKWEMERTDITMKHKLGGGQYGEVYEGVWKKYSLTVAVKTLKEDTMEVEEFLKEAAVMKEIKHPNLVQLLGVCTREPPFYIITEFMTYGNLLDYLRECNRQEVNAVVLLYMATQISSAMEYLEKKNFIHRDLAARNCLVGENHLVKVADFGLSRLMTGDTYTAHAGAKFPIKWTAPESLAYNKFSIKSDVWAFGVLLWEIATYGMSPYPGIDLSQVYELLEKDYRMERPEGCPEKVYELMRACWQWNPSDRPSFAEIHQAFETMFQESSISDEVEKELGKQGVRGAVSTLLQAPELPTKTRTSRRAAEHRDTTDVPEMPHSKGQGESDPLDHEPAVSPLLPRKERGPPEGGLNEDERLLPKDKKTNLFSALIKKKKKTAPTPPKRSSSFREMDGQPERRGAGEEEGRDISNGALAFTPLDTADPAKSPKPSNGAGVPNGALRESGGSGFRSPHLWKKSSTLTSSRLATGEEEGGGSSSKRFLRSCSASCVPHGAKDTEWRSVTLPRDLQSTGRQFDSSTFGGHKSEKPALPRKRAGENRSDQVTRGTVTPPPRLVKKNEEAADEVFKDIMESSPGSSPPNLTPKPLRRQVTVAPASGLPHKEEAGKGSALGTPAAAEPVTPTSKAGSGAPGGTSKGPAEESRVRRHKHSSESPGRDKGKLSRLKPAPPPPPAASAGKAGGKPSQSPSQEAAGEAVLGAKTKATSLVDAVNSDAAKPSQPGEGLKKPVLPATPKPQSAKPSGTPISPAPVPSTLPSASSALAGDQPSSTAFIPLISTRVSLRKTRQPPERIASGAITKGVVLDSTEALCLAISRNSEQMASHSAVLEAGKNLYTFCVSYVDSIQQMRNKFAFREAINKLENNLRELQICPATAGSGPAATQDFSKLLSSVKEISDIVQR
Chain of Bcr/Abl fusion protein (Homo sapiens) (P11274 whole entry, looked up, the tested form may be a part): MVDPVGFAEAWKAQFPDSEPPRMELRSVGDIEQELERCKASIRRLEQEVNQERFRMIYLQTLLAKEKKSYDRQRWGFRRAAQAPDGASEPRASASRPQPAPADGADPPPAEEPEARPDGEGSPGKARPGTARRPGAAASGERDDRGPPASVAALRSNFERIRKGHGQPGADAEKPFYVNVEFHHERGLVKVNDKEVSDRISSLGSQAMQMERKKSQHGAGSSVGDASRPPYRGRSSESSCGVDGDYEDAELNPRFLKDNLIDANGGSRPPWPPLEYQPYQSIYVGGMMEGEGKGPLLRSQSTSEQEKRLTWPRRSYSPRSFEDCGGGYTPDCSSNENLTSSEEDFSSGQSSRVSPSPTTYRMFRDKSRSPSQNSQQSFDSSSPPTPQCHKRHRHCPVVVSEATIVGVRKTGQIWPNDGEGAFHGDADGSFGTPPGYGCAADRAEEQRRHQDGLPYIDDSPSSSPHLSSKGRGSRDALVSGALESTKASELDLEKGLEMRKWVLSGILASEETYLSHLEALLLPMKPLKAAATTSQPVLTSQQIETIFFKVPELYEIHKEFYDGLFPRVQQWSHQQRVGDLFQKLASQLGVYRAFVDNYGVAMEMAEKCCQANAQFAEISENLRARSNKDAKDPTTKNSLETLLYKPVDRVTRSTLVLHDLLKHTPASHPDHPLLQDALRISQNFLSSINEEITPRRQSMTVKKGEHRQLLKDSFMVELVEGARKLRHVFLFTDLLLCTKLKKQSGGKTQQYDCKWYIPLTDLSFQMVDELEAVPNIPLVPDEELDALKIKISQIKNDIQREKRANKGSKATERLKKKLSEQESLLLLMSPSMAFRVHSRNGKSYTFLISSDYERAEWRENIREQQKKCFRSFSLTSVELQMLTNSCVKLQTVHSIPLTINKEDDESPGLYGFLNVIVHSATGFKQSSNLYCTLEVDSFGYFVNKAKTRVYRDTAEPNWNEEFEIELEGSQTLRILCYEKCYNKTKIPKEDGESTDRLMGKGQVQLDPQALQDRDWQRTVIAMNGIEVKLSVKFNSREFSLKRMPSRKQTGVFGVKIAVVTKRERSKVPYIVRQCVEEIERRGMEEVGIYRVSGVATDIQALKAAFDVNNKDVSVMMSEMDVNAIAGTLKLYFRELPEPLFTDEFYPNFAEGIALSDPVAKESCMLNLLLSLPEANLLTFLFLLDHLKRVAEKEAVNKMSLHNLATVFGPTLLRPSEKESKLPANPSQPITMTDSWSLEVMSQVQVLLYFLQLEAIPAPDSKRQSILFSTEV

As to `COc1cc(C(=O)c2cn(-c3ccccc3)cc2-c2ccc(N)cc2)cc(OC)c1OC`, the outcome with LAMA-84 [1], in the data set with LAMA-84 [2] and in the data set on KU812 cell line [17] was inactive. Further, in [3], the inhibition entry is “inactive”. The outcome with KU812 cell line [4], in the data set on KU812 cell line [16], in the data set with LAMA-84 [18], with KU812 cell line [21], with KU812 cell line [22] and with LAMA-84 [23] was Active. Also, the outcome with LAMA-84 [24], with KU812 cell line [25], in the data set on KBM5 [27] and in the data set on KBM5 [28] was Active. Moreover, the Activity is under 10% in the data set with KU812 cell line [5]; “Non-Toxic” in data set [8]; 58.2% in the data set on KBM5 [11]; 62.6% with KBM5 [12]; 60.3% in the data set on KU812 cell line [13]; 11.4% with KU812 cell line [14]. In addition, the Activity in the data set on KU812 cell line [15] was 75.6%; in the data set with KU812 cell line [29], “Tde”. Also, the inhibition at 0.012 µM in the data set on LAMA-84 [6] and in the data set with KU812 cell line [7] was 50% in each case. Besides, the inhibition at Tubulin (Homo sapiens) was determined as 81%. The IC50 in the data set on KYSE-150 cell line came out at 20 nM; in the data set with HCT-116 it was 20 nM; in the data set on HepG2, 46 nM; with KBM5 [9], 15 nM; in the data set on KBM5 [10], 18 nM; with KU812 cell line [19] it was 12 nM. For the same molecule, the IC50 in the data set with LAMA-84 [20] is 14 nM; in the data set on LAMA-84 [26] it was under 10 nM.

For the molecule `COc1cc(C(=O)c2cn(-c3ccc(C)cc3)cc2-c2ccccc2)cc(OC)c1OC`, the IC50 was 30 nM in the data set on MCF7 and 880 nM on Tubulin. On Tubulin (Homo sapiens), this molecule registered an inhibition of 79%.

Regarding `COc1cc(C(=O)c2cn(-c3ccccc3)cc2-c2cccc(F)c2)cc(OC)c1OC`, the IC50 with MCF7 was 57 nM; at Tubulin it was 630 nM. The molecule also had an inhibition on Tubulin (Homo sapiens) of 53%.

Turning to `COc1cc(C(=O)c2cn(-c3cccc(C)c3)cc2-c2ccccc2)cc(OC)c1OC`, the results for the IC50 in the data set on MCF7 and against Tubulin were 120 nM and 1700 nM, respectively. The molecule further registered an inhibition on Tubulin (Homo sapiens) of 82%.

`COc1cc(C(=O)c2cn(-c3ccccc3)cc2-c2ccc(C)cc2)cc(OC)c1OC`: the IC50 came to 280 nM in the data set with MCF7 and 2200 nM on Tubulin. The same molecule gave an inhibition at Tubulin (Homo sapiens) of 24%.

Take `COc1cc(C(=O)c2cn(-c3ccccc3F)cc2-c2ccccc2)cc(OC)c1OC`: the IC50 in the data set with MCF7 was 85 nM; at Tubulin, 2000 nM. Further, the inhibition at Tubulin (Homo sapiens) was determined as 29%.

For `COc1cc(C(=O)c2cn(-c3cccc(F)c3)cc2-c2ccccc2)cc(OC)c1OC`, the IC50 in the data set with MCF7 is 350 nM; against Tubulin it was 2900 nM. This molecule also registered an inhibition at Tubulin (Homo sapiens) of 42%.

For the molecule `COc1cc(C(=O)c2cn(-c3cccc(N)c3)cc2-c2ccccc2)cc(OC)c1OC`, the IC50 in the data set with MCF7 amounted to 74 nM; against Tubulin it was 1100 nM. On Tubulin (Homo sapiens), this molecule displayed an inhibition of 82%.
